# Tested on: Fibroblast
# Experiment: Multiplex assay against human fibroblast
# Type: toxicity, cell-based
# Method in brief: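 Compound was added to live cells that had been stained at seeding with Hoechst33342, BioTracker Green Microtubule Cytoskeleton Dye, MitoTracker Red and Annexin V Alexa Fluor 680, and imaging followed on a CQ1 microscope at 37°C and 5% CO2. CellPathfinder machine-learning gating divided cells into Hoechst high-intensity objects or normal cells, normal cells into healthy, pyknosed or fragmented nuclei, and pyknosed cells into mitotic or apoptotic. Tubulin, mitochondrial-mass and membrane-permeability phenotypes are per cents of healthy-nucleus cells.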
# [1] = 12 h, 1 µM, compound concentration 1 uM, replicate 1
# [2] = 12 h, 1 µM, compound concentration 1 uM, replicate 2
# [3] = 12 h, 10 µM, compound concentration 10 uM, replicate 1
# [4] = 12 h, 10 µM, compound concentration 10 uM, replicate 2
# [5] = 24 h, 1 µM, compound concentration 1 uM, replicate 1
# [6] = 24 h, 1 µM, compound concentration 1 uM, replicate 2
# [7] = 24 h, 10 µM, compound concentration 10 uM, replicate 1
# [8] = 24 h, 10 µM, compound concentration 10 uM, replicate 2
# [9] = 48 h, 1 µM, compound concentration 1 uM, replicate 1
# [10] = 48 h, 1 µM, compound concentration 1 uM, replicate 2
# [11] = 48 h, 10 µM, compound concentration 10 uM, replicate 1
# [12] = 48 h, 10 µM, compound concentration 10 uM, replicate 2
smiles,measurement,setting,value
COc1ccc(NS(=O)(=O)c2sc3ccc(Cl)cc3c2C)cc1N1CCNCC1.Cl,Population Apoptotic (%),[1],50%
same,Population Fragmented Nuclei (%),[1],25%
same,Population Healthy Nuclei (%),[1],38%
same,Population Hoechst High Intensity Objects (%),[1],10%
same,Population Membrane Permeable-Phenotype (%),[1],30%
same,Population Mitochondria Different-Phenotype (%),[1],4%
same,Population Mitotic Cells (%),[1],50%
same,Population Normal (%),[1],89%
same,Population Pyknosed Nuclei (%),[1],35%
same,Population Tubulin-Different-Phenotype (%),[1],30%
same,Total Cell Count,[1],125
same,Population Apoptotic (%),[2],28%
same,Population Fragmented Nuclei (%),[2],13%
same,Population Healthy Nuclei (%),[2],69%
same,Population Hoechst High Intensity Objects (%),[2],12%
same,Population Membrane Permeable-Phenotype (%),[2],0%
same,Population Mitochondria Different-Phenotype (%),[2],26%
same,Population Mitotic Cells (%),[2],71%
same,Population Normal (%),[2],87%
same,Population Pyknosed Nuclei (%),[2],16%
same,Population Tubulin-Different-Phenotype (%),[2],10%
same,Total Cell Count,[2],69
same,Population Apoptotic (%),[3],75%
same,Population Fragmented Nuclei (%),[3],33%
same,Population Healthy Nuclei (%),[3],47%
same,Population Hoechst High Intensity Objects (%),[3],22%
same,Population Membrane Permeable-Phenotype (%),[3],1%
same,Population Mitochondria Different-Phenotype (%),[3],40%
same,Population Mitotic Cells (%),[3],24%
same,Population Normal (%),[3],77%
same,Population Pyknosed Nuclei (%),[3],19%
same,Population Tubulin-Different-Phenotype (%),[3],88%
same,Total Cell Count,[3],217
same,Population Apoptotic (%),[4],61%
same,Population Fragmented Nuclei (%),[4],14%
same,Population Healthy Nuclei (%),[4],56%
same,Population Hoechst High Intensity Objects (%),[4],4%
same,Population Membrane Permeable-Phenotype (%),[4],25%
same,Population Mitochondria Different-Phenotype (%),[4],100%
same,Population Mitotic Cells (%),[4],38%
same,Population Normal (%),[4],95%
same,Population Pyknosed Nuclei (%),[4],29%
same,Population Tubulin-Different-Phenotype (%),[4],94%
same,Total Cell Count,[4],49
same,Population Apoptotic (%),[5],40%
same,Population Fragmented Nuclei (%),[5],26%
same,Population Healthy Nuclei (%),[5],52%
same,Population Hoechst High Intensity Objects (%),[5],11%
same,Population Membrane Permeable-Phenotype (%),[5],25%
same,Population Mitochondria Different-Phenotype (%),[5],3%
same,Population Mitotic Cells (%),[5],60%
same,Population Normal (%),[5],88%
same,Population Pyknosed Nuclei (%),[5],20%
same,Population Tubulin-Different-Phenotype (%),[5],42%
same,Total Cell Count,[5],136
same,Population Apoptotic (%),[6],33%
same,Population Fragmented Nuclei (%),[6],10%
same,Population Healthy Nuclei (%),[6],77%
same,Population Hoechst High Intensity Objects (%),[6],3%
same,Population Membrane Permeable-Phenotype (%),[6],5%
same,Population Mitochondria Different-Phenotype (%),[6],13%
same,Population Mitotic Cells (%),[6],66%
same,Population Normal (%),[6],96%
same,Population Pyknosed Nuclei (%),[6],12%
same,Population Tubulin-Different-Phenotype (%),[6],5%
same,Total Cell Count,[6],67
same,Population Apoptotic (%),[7],72%
same,Population Fragmented Nuclei (%),[7],23%
same,Population Healthy Nuclei (%),[7],51%
same,Population Hoechst High Intensity Objects (%),[7],25%
same,Population Membrane Permeable-Phenotype (%),[7],9%
same,Population Mitochondria Different-Phenotype (%),[7],50%
same,Population Mitotic Cells (%),[7],27%
same,Population Normal (%),[7],74%
same,Population Pyknosed Nuclei (%),[7],25%
same,Population Tubulin-Different-Phenotype (%),[7],80%
same,Total Cell Count,[7],226
same,Population Apoptotic (%),[8],68%
same,Population Fragmented Nuclei (%),[8],16%
same,Population Healthy Nuclei (%),[8],47%
same,Population Hoechst High Intensity Objects (%),[8],2%
same,Population Membrane Permeable-Phenotype (%),[8],55%
same,Population Mitochondria Different-Phenotype (%),[8],97%
same,Population Mitotic Cells (%),[8],32%
same,Population Normal (%),[8],97%
same,Population Pyknosed Nuclei (%),[8],35%
same,Population Tubulin-Different-Phenotype (%),[8],91%
same,Total Cell Count,[8],51
same,Population Apoptotic (%),[9],66%
same,Population Fragmented Nuclei (%),[9],38%
same,Population Healthy Nuclei (%),[9],47%
same,Population Hoechst High Intensity Objects (%),[9],20%
same,Population Membrane Permeable-Phenotype (%),[9],17%
same,Population Mitochondria Different-Phenotype (%),[9],0%
same,Population Mitotic Cells (%),[9],33%
same,Population Normal (%),[9],79%
same,Population Pyknosed Nuclei (%),[9],14%
same,Population Tubulin-Different-Phenotype (%),[9],21%
same,Total Cell Count,[9],134
same,Population Apoptotic (%),[10],100%
same,Population Fragmented Nuclei (%),[10],53%
same,Population Healthy Nuclei (%),[10],45%
same,Population Hoechst High Intensity Objects (%),[10],25%
same,Population Membrane Permeable-Phenotype (%),[10],9%
same,Population Mitochondria Different-Phenotype (%),[10],1%
same,Population Mitotic Cells (%),[10],0%
same,Population Normal (%),[10],74%
same,Population Pyknosed Nuclei (%),[10],1%
same,Population Tubulin-Different-Phenotype (%),[10],49%
same,Total Cell Count,[10],219
same,Population Apoptotic (%),[11],86%
same,Population Fragmented Nuclei (%),[11],33%
same,Population Healthy Nuclei (%),[11],44%
same,Population Hoechst High Intensity Objects (%),[11],42%
same,Population Membrane Permeable-Phenotype (%),[11],10%
same,Population Mitochondria Different-Phenotype (%),[11],46%
same,Population Mitotic Cells (%),[11],13%
same,Population Normal (%),[11],57%
same,Population Pyknosed Nuclei (%),[11],21%
same,Population Tubulin-Different-Phenotype (%),[11],73%
same,Total Cell Count,[11],191
same,Population Apoptotic (%),[12],93%
same,Population Fragmented Nuclei (%),[12],34%
same,Population Healthy Nuclei (%),[12],26%
same,Population Hoechst High Intensity Objects (%),[12],24%
same,Population Membrane Permeable-Phenotype (%),[12],22%
same,Population Mitochondria Different-Phenotype (%),[12],54%
same,Population Mitotic Cells (%),[12],6%
same,Population Normal (%),[12],75%
same,Population Pyknosed Nuclei (%),[12],39%
same,Population Tubulin-Different-Phenotype (%),[12],72%
same,Total Cell Count,[12],111

# — ChEMBL document CHEMBL4689842, “EUbOPEN Chemogenomics Library wave 1” (2021)
